In ChEMBL document CHEMBL2029265, “2-(Pyrrolidin-1-yl)ethyl-3,4-dihydroisoquinolin-1(2H)-one derivatives as potent and selective histamine-3 receptor antagonists” (J Med Chem, 2012):

How the values were obtained:
[1] = biological target: 5-hydroxytryptamine receptor 6 (Homo sapiens, UniProt P50406); assay: Binding affinity to 5-HT6 receptor
[2] = biological target: Sodium-dependent dopamine transporter (Homo sapiens, UniProt Q01959); assay: Binding affinity to DAT
[3] = biological target: T1, 5-hydroxytryptamine receptor 1A (Homo sapiens, UniProt P08908); assay: Binding affinity to 5-HT1A receptor
T1 sequence (P08908 whole entry): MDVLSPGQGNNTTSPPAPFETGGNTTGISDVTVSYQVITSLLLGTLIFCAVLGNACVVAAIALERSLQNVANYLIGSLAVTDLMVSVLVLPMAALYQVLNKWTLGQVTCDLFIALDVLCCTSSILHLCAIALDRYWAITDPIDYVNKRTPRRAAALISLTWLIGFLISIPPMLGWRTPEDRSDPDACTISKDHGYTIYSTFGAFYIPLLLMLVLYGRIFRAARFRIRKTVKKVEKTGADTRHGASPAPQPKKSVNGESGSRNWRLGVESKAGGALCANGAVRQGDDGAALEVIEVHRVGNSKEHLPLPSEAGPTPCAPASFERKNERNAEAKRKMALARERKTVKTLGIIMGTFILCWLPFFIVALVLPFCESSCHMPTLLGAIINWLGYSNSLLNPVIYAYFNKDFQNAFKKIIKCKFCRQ

Histamine H1 receptor = Histamine H1 receptor (Homo sapiens, UniProt P35367); assay: Binding affinity to H1 receptor
[4] = biological target: 5-hydroxytryptamine receptor 2B (Homo sapiens, UniProt P41595); assay: Binding affinity to 5-HT2B receptor
Histamine H3 receptor [5] = biological target: T2, Histamine H3 receptor (Homo sapiens, UniProt Q9Y5N1); assay: Displacement of [3H]-(R)-alpha-methylhistamine from human H3 receptor expressed in HEK293T cells after 120 mins by scintillation counting; format: cell-based, HEK-293T
Histamine H2 receptor = Histamine H2 receptor (Homo sapiens, UniProt P25021); assay: Binding affinity to H2 receptor
[6] = biological target: Voltage-gated inwardly rectifying potassium channel KCNH2 (Homo sapiens, UniProt Q12809); assay: Inhibition of human ERG by IonWorks assay
[7] = biological target: Sodium-dependent serotonin transporter (Homo sapiens, UniProt P31645); assay: Binding affinity to 5-HT transporter
[8] = biological target: T3, Alpha-2A adrenergic receptor (Homo sapiens, UniProt P08913); assay: Binding affinity to alpha-2A receptor
T3 sequence (P08913 whole entry): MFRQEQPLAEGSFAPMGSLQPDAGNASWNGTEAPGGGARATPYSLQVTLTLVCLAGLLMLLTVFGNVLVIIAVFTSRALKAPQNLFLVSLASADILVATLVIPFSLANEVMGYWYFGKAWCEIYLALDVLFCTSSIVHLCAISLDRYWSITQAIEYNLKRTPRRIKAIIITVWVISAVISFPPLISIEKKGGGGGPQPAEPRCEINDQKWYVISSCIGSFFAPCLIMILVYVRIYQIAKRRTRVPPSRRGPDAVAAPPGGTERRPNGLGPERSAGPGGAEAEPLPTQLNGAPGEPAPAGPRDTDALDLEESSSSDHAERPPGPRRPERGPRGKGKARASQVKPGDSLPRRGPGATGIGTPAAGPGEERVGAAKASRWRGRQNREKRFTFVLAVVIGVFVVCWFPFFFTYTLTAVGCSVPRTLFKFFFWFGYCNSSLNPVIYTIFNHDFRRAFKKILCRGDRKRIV

D(2) dopamine receptor = D(2) dopamine receptor (Homo sapiens, UniProt P14416); assay: Binding affinity to D2 receptor
[9] = Half life in human liver microsomes at 1 uM after 30 mins in presence of NADPH and UDPGA; format: ADME, Microsome
Summary of the method: (§1)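 Liver microsomes from rat, dog, monkey and human were incubated with phase I + II cofactors (NADPH + UDPGA). Half-life was measured in minutes.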

[10] = Ratio of Brain AUC (0 to infinity) to plasma AUC (0 to infinity) in rat at 10 mg/kg, po; format: ADME, organism-based; design: dose 10 mg/kg, route oral; conditions: read-out: BPR
Summary of the method: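 Rats dosed orally at 10 mg/kg; brain and plasma AUC0→∞ measured, ratio taken as brain/plasma. Oral vehicle 2% Tween/0.5% methyl cellulose in water.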

[11] = Apparent permeability from apical to basolateral side of human Caco2 cells; format: ADME, cell-based; conditions: Caco-2
Summary of the method: (§2)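 Permeability was measured across Caco-2 epithelial monolayers in both the apical→basolateral and basolateral→apical directions. Apparent permeability is reported in 10−6 cm/s, and a directional ratio (B→A over A→B) was derived.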

[12] = Metabolic stability in cynomolgus monkey liver microsomes assessed as GSH adduct formation at 1 uM after 30 mins in presence of NADPH and UDPGA; format: ADME, Macaca fascicularis, Microsome; conditions: 0.5 h
Summary of the method: (§3)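 Incubations used liver microsomes with NADPH + UDPGA. Glutathione adduct formation was monitored.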

Cytochrome P450 2C9 = Cytochrome P450 2C9 (Homo sapiens, UniProt P11712); assay: Inhibition of CYP2C9 in human liver microsomes up to 100 uM; format: ADME, Microsome
Summary of the method: (§4)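 Human liver microsomes were incubated with test article at varying concentrations up to 100 μM. Activities measured were CYP1A2, 2A6, 2B6, 2C8, 2C9, 2C19 and 2D6, plus CYP3A4 via midazolam 1′-hydroxylation and via testosterone 6β-hydroxylation.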

[13] = Apparent permeability from basolateral to apical side of human Caco2 cells; format: ADME, cell-based; conditions: Caco-2; summary of the method: as §2
[14] = Fraction unbound in human plasma; format: ADME, cell-free
Summary of the method: (§5)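 Free fraction in human and rat plasma was determined by ultrafiltration.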

[15] = Fraction unbound in rat plasma; format: ADME, cell-free; summary of the method: as §5
Cytochrome P450 2D6 = Cytochrome P450 2D6 (Homo sapiens, UniProt P10635); assay: Inhibition of CYP2D6 in human liver microsomes up to 100 uM; format: ADME, Microsome; summary of the method: as §4
Liver microsomes [16] = assay: Metabolic stability in human liver microsomes assessed as GSH adduct formation at 1 uM after 30 mins in presence of NADPH and UDPGA; format: ADME, Microsome; conditions: 0.5 h; summary of the method: as §3
Cytochrome P450 2A6 = Cytochrome P450 2A6 (Homo sapiens, UniProt P11509); assay: Inhibition of CYP2A6 in human liver microsomes up to 100 uM; format: ADME, Microsome; summary of the method: as §4
Histamine H3 receptor [17] = biological target: T2, Histamine H3 receptor; assay: Inverse agonist activity at human H3 receptor expressed in HEK293T cells assessed as inhibition of {35S]GTPgamma binding; format: cell-based, HEK-293T
Summary of the method: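 Basal [35S]GTPγS binding was measured in membranes from HEK cells expressing human H3 receptor, across a range of concentrations. EC50 and maximal inhibition relative to basal binding were derived.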

Brain = assay: AUC (0 to infinity) in rat brain at 10 mg/kg, po; format: ADME, organism-based; design: dose 10 mg/kg, route oral, time infinity; conditions: in vivo
Summary of the method: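 Rats were dosed orally at 10 mg/kg. AUC0→∞ was determined in both brain and plasma, and the brain/plasma ratio was calculated from the two AUCs.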

Liver microsomes [18] = assay: Metabolic stability in Sprague-Dawley rat liver microsomes assessed as GSH adduct formation at 1 uM after 30 mins in presence of NADPH and UDPGA; format: ADME, Microsome; conditions: 0.5 h; summary of the method: as §3
[19] = Binding affinity to human alpha1-acid glycoprotein; format: ADME
Summary of the method: (§6)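 Binding to human serum albumin and to α1-acid glycoprotein was assessed by Biacore analysis.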

[20] = Half life in cynomolgus monkey liver microsomes at 1 uM after 30 mins in presence of NADPH and UDPGA; format: ADME, Macaca fascicularis, Microsome; summary of the method: as §1
[21] = Half life in beagle dog liver microsomes at 1 uM after 30 mins in presence of NADPH and UDPGA; format: ADME, Canis lupus familiaris, Microsome; summary of the method: as §1
Plasma = assay: AUC (0 to infinity) in rat plasma at 10 mg/kg, po; format: ADME, organism-based; design: time infinity, dose 10 mg/kg, route oral; conditions: in vivo
Cytochrome P450 3A4 [22] = biological target: T4, Cytochrome P450 3A4 (Homo sapiens, UniProt P08684); assay: Inhibition of CYP3A4-mediated midazolam-1'-hydroxylation activity in human liver microsomes at 100 uM; format: ADME, Microsome; summary of the method: as §4
Liver = assay: Metabolic stability in beagle dog liver microsomes assessed as GSH adduct formation at 1 uM after 30 mins in presence of NADPH and UDPGA; format: ADME, Canis lupus familiaris, Microsome; conditions: 0.5 h; summary of the method: as §3
[23] = Half life in Sprague-Dawley rat liver microsomes at 1 uM after 30 mins in presence of NADPH and UDPGA; format: ADME, Microsome; summary of the method: as §1
Albumin = Albumin (Homo sapiens, UniProt P02768); assay: Binding affinity to human serum albumin; format: ADME; conditions: isolated protein; summary of the method: as §6
Cytochrome P450 2C8 = Cytochrome P450 2C8 (Homo sapiens, UniProt P10632); assay: Inhibition of CYP2C8 in human liver microsomes up to 100 uM; format: ADME, Microsome; summary of the method: as §4
Cytochrome P450 1A2 = Cytochrome P450 1A2 (Homo sapiens, UniProt P05177); assay: Inhibition of CYP1A2 in human liver microsomes up to 100 uM; format: ADME, Microsome; summary of the method: as §4
Cytochrome P450 3A4 [24] = biological target: T4, Cytochrome P450 3A4; assay: Inhibition of CYP3A4 in human liver microsomes up to 100 uM; format: ADME, Microsome; summary of the method: as §4
Cytochrome P450 2B6 = Cytochrome P450 2B6 (Homo sapiens, UniProt P20813); assay: Inhibition of CYP2B6 in human liver microsomes up to 100 uM; format: ADME, Microsome; summary of the method: as §4
Cytochrome P450 3A4 [25] = biological target: T4, Cytochrome P450 3A4; assay: Inhibition of CYP3A4-mediated testosterone-6beta-hydroxylation activity in human liver microsomes at 100 uM; format: ADME, Microsome; summary of the method: as §4
Cytochrome P450 2C19 = Cytochrome P450 2C19 (Homo sapiens, UniProt P33261); assay: Inhibition of CYP2C19 in human liver microsomes up to 100 uM; format: ADME, Microsome; summary of the method: as §4
Cytochrome P450 2C19, sequence (P33261 whole entry): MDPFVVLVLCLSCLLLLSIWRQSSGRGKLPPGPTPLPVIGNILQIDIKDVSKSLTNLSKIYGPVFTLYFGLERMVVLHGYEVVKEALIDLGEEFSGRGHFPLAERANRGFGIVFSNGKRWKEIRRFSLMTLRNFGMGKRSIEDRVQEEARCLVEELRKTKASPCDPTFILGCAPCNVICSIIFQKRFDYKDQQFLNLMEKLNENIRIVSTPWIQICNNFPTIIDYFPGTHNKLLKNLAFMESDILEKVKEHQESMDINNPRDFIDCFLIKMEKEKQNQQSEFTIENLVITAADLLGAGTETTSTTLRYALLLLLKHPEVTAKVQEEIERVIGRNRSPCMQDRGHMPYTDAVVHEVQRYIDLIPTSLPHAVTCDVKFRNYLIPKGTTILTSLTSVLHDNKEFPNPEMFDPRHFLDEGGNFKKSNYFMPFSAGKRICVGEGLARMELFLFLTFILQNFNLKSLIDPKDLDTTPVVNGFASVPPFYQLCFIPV

Histamine H1 receptor, sequence (P35367 whole entry): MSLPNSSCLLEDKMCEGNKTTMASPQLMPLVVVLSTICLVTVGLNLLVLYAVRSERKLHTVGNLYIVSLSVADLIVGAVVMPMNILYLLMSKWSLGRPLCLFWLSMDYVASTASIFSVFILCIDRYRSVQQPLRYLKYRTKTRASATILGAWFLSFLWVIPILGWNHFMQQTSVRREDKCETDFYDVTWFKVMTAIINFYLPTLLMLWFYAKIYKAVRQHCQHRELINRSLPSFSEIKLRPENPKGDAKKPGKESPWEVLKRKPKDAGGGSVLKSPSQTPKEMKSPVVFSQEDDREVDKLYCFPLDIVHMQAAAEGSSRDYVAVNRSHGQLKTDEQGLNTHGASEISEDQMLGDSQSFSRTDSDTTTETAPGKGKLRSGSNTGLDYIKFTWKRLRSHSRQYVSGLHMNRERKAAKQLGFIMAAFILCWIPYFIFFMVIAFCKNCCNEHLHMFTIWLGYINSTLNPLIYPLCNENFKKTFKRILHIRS
5-hydroxytryptamine receptor 2B, sequence (P41595 whole entry): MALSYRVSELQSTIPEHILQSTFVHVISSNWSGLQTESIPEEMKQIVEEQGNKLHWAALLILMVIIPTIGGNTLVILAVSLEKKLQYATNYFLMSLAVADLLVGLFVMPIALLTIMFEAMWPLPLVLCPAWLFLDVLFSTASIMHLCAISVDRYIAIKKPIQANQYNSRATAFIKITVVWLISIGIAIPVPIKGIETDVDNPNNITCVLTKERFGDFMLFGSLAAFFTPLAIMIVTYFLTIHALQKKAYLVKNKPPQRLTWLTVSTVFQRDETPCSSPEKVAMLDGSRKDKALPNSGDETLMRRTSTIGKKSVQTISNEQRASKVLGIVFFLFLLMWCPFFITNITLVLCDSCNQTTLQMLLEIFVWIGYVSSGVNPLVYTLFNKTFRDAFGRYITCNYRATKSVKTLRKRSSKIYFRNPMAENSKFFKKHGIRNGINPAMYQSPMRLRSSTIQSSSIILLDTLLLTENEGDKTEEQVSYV
Histamine H2 receptor, sequence (P25021 whole entry): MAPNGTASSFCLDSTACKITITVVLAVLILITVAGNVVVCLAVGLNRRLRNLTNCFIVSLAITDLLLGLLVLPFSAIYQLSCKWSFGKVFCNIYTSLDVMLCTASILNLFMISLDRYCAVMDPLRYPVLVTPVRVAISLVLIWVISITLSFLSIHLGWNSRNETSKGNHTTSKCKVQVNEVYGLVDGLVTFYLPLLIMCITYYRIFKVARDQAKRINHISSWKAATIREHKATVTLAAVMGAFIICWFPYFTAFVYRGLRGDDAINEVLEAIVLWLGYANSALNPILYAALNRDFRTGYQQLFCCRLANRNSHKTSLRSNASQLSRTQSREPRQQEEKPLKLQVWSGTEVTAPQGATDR
Sodium-dependent dopamine transporter, sequence (Q01959 whole entry): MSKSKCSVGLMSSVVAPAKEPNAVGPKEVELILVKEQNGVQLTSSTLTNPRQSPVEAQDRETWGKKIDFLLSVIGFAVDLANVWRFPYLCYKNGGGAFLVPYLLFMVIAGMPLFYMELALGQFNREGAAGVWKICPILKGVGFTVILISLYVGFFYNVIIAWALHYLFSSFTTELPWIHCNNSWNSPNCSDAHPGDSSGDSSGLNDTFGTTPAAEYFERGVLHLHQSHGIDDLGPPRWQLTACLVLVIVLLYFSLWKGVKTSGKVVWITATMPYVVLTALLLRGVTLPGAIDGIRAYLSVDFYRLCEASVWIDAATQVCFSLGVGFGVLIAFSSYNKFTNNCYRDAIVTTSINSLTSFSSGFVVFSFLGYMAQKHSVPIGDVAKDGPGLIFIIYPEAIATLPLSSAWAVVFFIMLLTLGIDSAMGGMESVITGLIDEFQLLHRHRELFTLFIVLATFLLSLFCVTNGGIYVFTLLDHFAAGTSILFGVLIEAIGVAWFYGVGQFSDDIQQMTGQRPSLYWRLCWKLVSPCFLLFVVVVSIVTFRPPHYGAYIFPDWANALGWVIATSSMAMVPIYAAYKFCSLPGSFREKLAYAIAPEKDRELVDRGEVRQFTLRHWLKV
Sodium-dependent serotonin transporter, sequence (P31645 whole entry): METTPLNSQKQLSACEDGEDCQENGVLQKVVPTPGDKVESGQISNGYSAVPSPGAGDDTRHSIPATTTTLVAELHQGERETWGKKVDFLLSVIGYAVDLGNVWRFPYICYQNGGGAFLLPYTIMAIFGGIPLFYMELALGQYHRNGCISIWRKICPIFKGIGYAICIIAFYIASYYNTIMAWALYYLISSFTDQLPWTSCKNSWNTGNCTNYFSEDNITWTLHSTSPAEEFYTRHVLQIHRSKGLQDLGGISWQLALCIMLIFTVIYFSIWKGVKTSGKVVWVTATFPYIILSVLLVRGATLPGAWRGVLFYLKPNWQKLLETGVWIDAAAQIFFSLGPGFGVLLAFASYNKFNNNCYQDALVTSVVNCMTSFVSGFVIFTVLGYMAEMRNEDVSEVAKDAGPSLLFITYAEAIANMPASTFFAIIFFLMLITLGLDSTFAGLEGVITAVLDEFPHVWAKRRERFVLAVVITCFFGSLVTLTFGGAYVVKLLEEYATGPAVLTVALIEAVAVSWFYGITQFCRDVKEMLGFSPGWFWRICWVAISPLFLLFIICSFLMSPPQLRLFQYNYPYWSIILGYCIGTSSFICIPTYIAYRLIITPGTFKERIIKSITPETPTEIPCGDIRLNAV
5-hydroxytryptamine receptor 6, sequence (P50406 whole entry): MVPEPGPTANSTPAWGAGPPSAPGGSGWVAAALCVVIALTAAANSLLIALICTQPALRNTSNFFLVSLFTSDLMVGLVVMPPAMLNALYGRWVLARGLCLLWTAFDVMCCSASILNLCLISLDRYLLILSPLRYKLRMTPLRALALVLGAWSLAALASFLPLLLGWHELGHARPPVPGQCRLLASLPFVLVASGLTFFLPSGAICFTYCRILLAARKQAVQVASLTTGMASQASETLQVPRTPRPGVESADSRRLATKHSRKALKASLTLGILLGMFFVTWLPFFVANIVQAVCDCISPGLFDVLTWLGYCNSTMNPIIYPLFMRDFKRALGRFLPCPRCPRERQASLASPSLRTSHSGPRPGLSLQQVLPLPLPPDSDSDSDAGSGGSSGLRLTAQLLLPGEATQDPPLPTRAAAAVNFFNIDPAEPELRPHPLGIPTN
T4 sequence (P08684 whole entry): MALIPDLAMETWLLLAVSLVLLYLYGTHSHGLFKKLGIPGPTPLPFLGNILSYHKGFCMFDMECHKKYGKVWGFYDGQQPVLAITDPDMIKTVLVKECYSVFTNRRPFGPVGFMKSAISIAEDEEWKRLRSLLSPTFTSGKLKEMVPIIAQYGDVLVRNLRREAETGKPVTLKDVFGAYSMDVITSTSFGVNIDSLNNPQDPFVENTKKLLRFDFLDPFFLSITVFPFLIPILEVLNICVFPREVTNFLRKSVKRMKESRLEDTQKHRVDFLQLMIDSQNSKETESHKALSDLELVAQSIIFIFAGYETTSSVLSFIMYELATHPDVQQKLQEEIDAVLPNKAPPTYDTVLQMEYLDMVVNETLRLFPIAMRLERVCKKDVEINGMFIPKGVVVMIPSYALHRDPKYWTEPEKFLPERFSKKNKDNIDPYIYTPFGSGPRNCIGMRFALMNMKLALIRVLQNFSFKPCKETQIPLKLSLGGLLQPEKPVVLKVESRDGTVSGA
D(2) dopamine receptor, sequence (P14416 whole entry): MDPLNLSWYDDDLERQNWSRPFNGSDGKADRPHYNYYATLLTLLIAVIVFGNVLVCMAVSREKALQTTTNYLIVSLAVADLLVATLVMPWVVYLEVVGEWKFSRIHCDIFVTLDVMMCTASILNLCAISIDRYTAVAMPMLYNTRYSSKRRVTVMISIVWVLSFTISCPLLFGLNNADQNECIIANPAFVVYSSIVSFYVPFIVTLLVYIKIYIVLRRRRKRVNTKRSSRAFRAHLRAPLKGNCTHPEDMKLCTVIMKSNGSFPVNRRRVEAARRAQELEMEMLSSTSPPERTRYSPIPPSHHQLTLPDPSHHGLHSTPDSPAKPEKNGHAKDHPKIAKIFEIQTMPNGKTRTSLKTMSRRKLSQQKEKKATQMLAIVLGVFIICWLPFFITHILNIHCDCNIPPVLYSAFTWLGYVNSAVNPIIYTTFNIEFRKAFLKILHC
T2 sequence (Q9Y5N1 whole entry): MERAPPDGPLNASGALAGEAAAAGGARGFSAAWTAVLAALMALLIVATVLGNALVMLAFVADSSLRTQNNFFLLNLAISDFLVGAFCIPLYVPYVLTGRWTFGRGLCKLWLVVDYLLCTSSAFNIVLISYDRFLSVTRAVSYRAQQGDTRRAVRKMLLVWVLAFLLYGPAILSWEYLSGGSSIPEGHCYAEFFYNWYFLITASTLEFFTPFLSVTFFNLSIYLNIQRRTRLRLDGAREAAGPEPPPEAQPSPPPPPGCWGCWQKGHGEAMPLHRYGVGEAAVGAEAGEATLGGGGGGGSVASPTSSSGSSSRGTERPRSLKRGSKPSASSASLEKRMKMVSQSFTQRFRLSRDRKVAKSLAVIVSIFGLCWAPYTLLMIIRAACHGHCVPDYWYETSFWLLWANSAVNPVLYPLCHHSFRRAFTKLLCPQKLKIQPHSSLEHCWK

## C[C@@H]1CCCN1C(=O)c1ccc(-c2ccc3c(c2)CCN(CCN2CCCC2)C3=O)cc1
[1]
  Ki: > 10 µM
[2]
  Ki: > 10 µM
[3]
  Ki: 9.72 µM
Histamine H1 receptor
  Ki: > 10 µM
[4]
  Ki: > 10 µM
Histamine H3 receptor [5]
  Ki: 0.0017 µM
Histamine H2 receptor
  Ki: > 10 µM
[6]
  IC50: 10.5 µM
[7]
  Ki: 0.32 µM
[8]
  Ki: > 3 µM
D(2) dopamine receptor
  Ki: > 10 µM

## C[C@@H]1CCCN1CCN1CCc2cc(-c3ccc(C(=O)N4CCCC4)cc3)ccc2C1=O
[1]
  Ki: > 10 µM
[2]
  Ki: > 10 µM
[3]
  Ki: 12.2 µM
Histamine H1 receptor
  Ki: 8.75 µM
[4]
  Ki: > 10 µM
Histamine H3 receptor [5]
  Ki: 0.0002 µM
Histamine H2 receptor
  Ki: > 10 µM
[7]
  Ki: 0.81 µM
[8]
  Ki: > 3 µM
D(2) dopamine receptor
  Ki: > 10 µM

## CN(C)C(=O)c1ccc(-c2ccc3c(c2)CCN(CCN2CCCC2)C3=O)cc1
[9]
  half-life at 1 µM: 69 min
[10]
  Kp: 0.27
[11]
  Papp A→B: 12.1 ×10⁻⁶ cm/s
[12]
  Stability: Stable
Cytochrome P450 2C9
  inhibition (INH): Not Active
[13]
  Papp B→A: 31.1 ×10⁻⁶ cm/s
[14]
  fraction unbound: 0.59
[15]
  fraction unbound: 0.5
Cytochrome P450 2D6
  inhibition (INH): Not Active
[1]
  Ki: > 10 µM
[2]
  Ki: > 10 µM
Liver microsomes [16]
  Stability: Stable
Cytochrome P450 2A6
  inhibition (INH): Not Active
[3]
  Ki: 8.67 µM
Histamine H1 receptor
  Ki: > 10 µM
Histamine H3 receptor [17]
  EC50: 0.0107 µM
Brain
  AUC: 642 ng·h/g
[4]
  Ki: > 10 µM
Liver microsomes [18]
  Stability: Stable
[19]
  Activity: Toxic
Histamine H3 receptor [5]
  Ki: 0.0009 µM
Histamine H2 receptor
  Ki: > 55 µM
[20]
  half-life at 1 µM: > 60 min
[21]
  half-life at 1 µM: 47 min
Plasma
  AUC: 2369 ng·h/g
Cytochrome P450 3A4 [22]
  inhibition (INH): Not Active
[7]
  Ki: > 3 µM
[8]
  Ki: > 3 µM
Liver
  Stability: Stable
[23]
  half-life at 1 µM: 26 min
Albumin
  Activity: Toxic
Cytochrome P450 2C8
  inhibition (INH): Not Active
Cytochrome P450 1A2
  inhibition (INH): Not Active
Cytochrome P450 3A4 [24]
  inhibition (INH): Not Active
Cytochrome P450 2B6
  inhibition (INH): Not Active
Cytochrome P450 3A4 [25]
  inhibition (INH): Not Active
Cytochrome P450 2C19
  inhibition (INH): Not Active
D(2) dopamine receptor
  Ki: > 10 µM

## C[C@H]1CCCN1C(=O)c1ccc(-c2ccc3c(c2)CCN(CCN2CCCC2)C3=O)cc1
[1]
  Ki: > 10 µM
[2]
  Ki: > 10 µM
[3]
  Ki: 9.04 µM
Histamine H1 receptor
  Ki: 7.01 µM
[4]
  Ki: > 10 µM
Histamine H3 receptor [5]
  Ki: 0.0017 µM
Histamine H2 receptor
  Ki: > 10 µM
[6]
  IC50: 12 µM
[7]
  Ki: 0.39 µM
[8]
  Ki: > 3 µM
D(2) dopamine receptor
  Ki: > 10 µM
